From ChEMBL document CHEMBL3739331, “Synthesis and Bioactivities of Kanamycin B-Derived Cationic Amphiphiles” (J Med Chem, 2015)
≈ marks a conversion by molar mass, not a printed value. Calls of active or inactive are those of the source. The calls are words filed in the database; no cut-off is given here.

Legend:
Listeria monocytogenes [1] = experiment: Resistance index, ratio of MIC for Listeria monocytogenes ATCC 19115 after 6-passage to MIC for Listeria monocytogenes ATCC 19115 by microdilution method; type: functional
Procedure, shortened: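 Cells grown at subinhibitory concentration (1/2 MIC) seed each next round. The index compares the MIC at a later passage with the starting MIC.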

Candida albicans [2] = experiment: Antifungal activity against azole-resistant Candida albicans ATCC 64124 assessed as cell membrane permeabilization at 62.5 ug/ml after 1 hr by propidium iodide-staining based fluorescence microscopic analysis (reference value: <2%); type: functional
[3] = Hemolytic activity against mouse RBC at 100 to 500 ug/ml after 60 mins; type: ADME, cell-based; settings: erythrocyte, 1 h
A549 = experiment: Cytotoxicity against human A549 cells after 24 hrs by resazurin assay; type: cell-based; settings: human, a549, 24 h
[4] = Cytotoxicity against human BEAS2B cells after 24 hrs by resazurin assay; type: cell-based, BEAS-2B; settings: human, beas-2b
Klebsiella pneumoniae = experiment: Antibacterial activity against Klebsiella pneumoniae ATCC 27736 by microdilution method; type: functional
Procedure, shortened: (§1)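 Broth microdilution MIC against the named bacterial strain, reported in μg/mL; each determination run at least in duplicate.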

Bacillus subtilis = experiment: Antibacterial activity against Bacillus subtilis 168 by microdilution method; type: functional; settings: subsp. subtilis str. 168; procedure, shortened: as §1
Listeria monocytogenes [5] = experiment: Antibacterial activity against Listeria monocytogenes ATCC 19115 by microdilution method; type: functional; procedure, shortened: as §1
Staphylococcus aureus [6] = experiment: Antibacterial activity against methicillin-resistant Staphylococcus aureus by microdilution method; type: functional
Procedure, shortened: (§2)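 Broth microdilution MIC, in μg/mL, against a panel of Gram-positive and Gram-negative strains. Run at least in duplicate.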

[7] = tested on: Mycolicibacterium smegmatis; experiment: Antibacterial activity against Mycobacterium smegmatis MC2 155 by microdilution method; type: functional; settings: str. MC2 155; procedure, shortened: as §2
Staphylococcus aureus [8] = experiment: Antibacterial activity against Staphylococcus aureus ATCC 29213 by microdilution method; type: functional; procedure, shortened: as §1
Staphylococcus aureus [9] = experiment: Antibacterial activity against Staphylococcus aureus NRS382 (USA 100) by microdilution method; type: functional; procedure, shortened: as §1
Staphylococcus aureus [10] = experiment: Antibacterial activity against Staphylococcus aureus NRS383 (USA 200) by microdilution method; type: functional; procedure, shortened: as §1
Staphylococcus aureus [11] = experiment: Antibacterial activity against Staphylococcus aureus NRS385 (USA 300) by microdilution method; type: functional; procedure, shortened: as §2
Staphylococcus aureus [12] = experiment: Antibacterial activity against Staphylococcus aureus NRS22 (USA 600) by microdilution method; type: functional; procedure, shortened: as §1
[13] = tested on: Staphylococcus epidermidis; experiment: Antibacterial activity against Staphylococcus epidermidis ATCC 12228 by microdilution method; type: functional; procedure, shortened: as §1
Enterococcus = experiment: Antibacterial activity against vancomycin-resistant Enterococcus by microdilution method; type: functional; procedure, shortened: as §2
Acinetobacter baumannii = experiment: Antibacterial activity against Acinetobacter baumannii ATCC 19606 by microdilution method; type: functional; procedure, shortened: as §1
Enterobacter cloacae = experiment: Antibacterial activity against Enterobacter cloacae ATCC 13047 by microdilution method; type: functional; procedure, shortened: as §1
Escherichia coli = experiment: Antibacterial activity against Escherichia coli MC1061 by microdilution method; type: functional; procedure, shortened: as §2
Pseudomonas aeruginosa = experiment: Antibacterial activity against Pseudomonas aeruginosa ATCC 27853 by microdilution method; type: functional; procedure, shortened: as §1
Salmonella enterica = experiment: Antibacterial activity against Salmonella enterica ATCC 14028 by microdilution method; type: functional; procedure, shortened: as §1
[14] = Activity of AAC(3)-4 (unknown origin) assessed as compound conversion to monoacetylated product incubated for 20 hrs by TLC analysis
[15] = tested on: Mycobacterium tuberculosis; experiment: Activity of Mycobacterium tuberculosis AAC(2')-1c assessed as compound conversion to monoacetylated product incubated for 20 hrs by TLC analysis
Serratia marcescens = experiment: Activity of Serratia marcescens AAC(6')-2d assessed as compound conversion to monoacetylated product incubated for 20 hrs by TLC analysis
[16] = Activity of Mycobacterium tuberculosis AAC(2')-1c/AAC(3)-4 (unknown origin) assessed as compound conversion to 3'-acetylated product incubated for 20 hrs by TLC analysis
[17] = Activity of Mycobacterium tuberculosis AAC(2')-1c/Serratia marcescens AAC(6')-2d assessed as compound conversion to 6'-monoacetylated product incubated for 20 hrs by TLC analysis
[18] = Activity of AAC(3)-4 (unknown origin)/Serratia marcescens AAC(6')-2d assessed as compound conversion to 3'-acetylated product incubated for 20 hrs by TLC analysis
[19] = Activity of Mycobacterium tuberculosis […]/AAC(3)-4 (unknown origin)/Serratia marcescens AAC(6')-2d (unknown origin) assessed as compound conversion to diacetylated adduct incubated for 20 hrs by TLC analysis
Candida albicans [20] = experiment: Antifungal activity against azole-resistant Candida albicans ATCC 10231 after 48 hrs by microbroth dilution method; type: functional; settings: ATCC 10231, 48 h
Procedure, shortened: (§3)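 Yeast MIC by broth microdilution, run in duplicate. The aminoglycoside compounds are read as MIC-0 (complete inhibition). Azoles are read as MIC-2 (50% inhibition).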

Candida albicans [21] = experiment: Antifungal activity against azole-resistant Candida albicans ATCC 64124 after 48 hrs by microbroth dilution method; type: functional; settings: ATCC 64124, 48 h; procedure, shortened: as §3
Candida albicans [22] = experiment: Antifungal activity against azole-susceptible Candida albicans ATCC MYA-2876 after 48 hrs by microbroth dilution method; type: functional; settings: ATCC MYA-2876, 48 h; procedure, shortened: as §3
Candida albicans [23] = experiment: Antifungal activity against azole-resistant Candida albicans ATCC 90819 after 48 hrs by microbroth dilution method; type: functional; settings: ATCC 90819, 48 h; procedure, shortened: as §3
Candida albicans [24] = experiment: Antifungal activity against azole-susceptible Candida albicans ATCC MYA-2310 after 48 hrs by microbroth dilution method; type: functional; settings: ATCC MYA-2310, 48 h; procedure, shortened: as §3
Candida albicans [25] = experiment: Antifungal activity against azole-resistant Candida albicans MYA-1237 after 48 hrs by microbroth dilution method; type: functional; settings: MYA-1237, 48 h; procedure, shortened: as §3
Candida albicans [26] = experiment: Antifungal activity against azole-resistant Candida albicans MYA-1003 after 48 hrs by microbroth dilution method; type: functional; settings: MYA-1003, 48 h; procedure, shortened: as §3
Aspergillus nidulans = experiment: Antifungal activity against Aspergillus nidulans ATCC 38163 after 48 hrs by microbroth dilution method; type: functional; settings: ATCC 38163, 48 h
Procedure, shortened: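 Filamentous fungus MIC by broth microdilution, run in duplicate. All compounds are read as MIC-0 (complete inhibition).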

Candida albicans [27] = experiment: (§4) Antifungal activity against azole-resistant Candida albicans ATCC 10231 after 48 hrs in presence of (2R,3S,4R,5R,6R)-5-amino-2-(aminomethyl)-6-((1R,2S,3S,4R,6S)-4,6-diamino-3-((2S,3R,4S,5S,6S)-4-amino-6-(dodecylthiomethyl)-3,5-dihydroxytetrahydro-2H-pyran-2-yloxy)-2-hydroxycyclohexyloxy)tetrahydro-2H-pyran-3,4-diol by checkerboard microdilution assay; type: functional; settings: ATCC 10231, 48 h
Procedure, shortened: (§5)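 Checkerboard combinations of the aminoglycoside amphiphile with posaconazole against yeast strains, run in duplicate. Each agent's MIC is taken alone and in combination. The fractional inhibitory concentration index (FICI) is calculated to classify the interaction.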

Candida albicans [28] = experiment: as §4, with “64124” for “10231”; type: functional; settings: ATCC 64124, 48 h; procedure, shortened: as §5
Candida albicans [29] = experiment: as §4, with “azole-susceptible” for “azole-resistant”, “MYA-2876” for “10231”; type: functional; settings: ATCC MYA-2876, 48 h; procedure, shortened: as §5
Candida albicans [30] = experiment: as §4, with “90819” for “10231”; type: functional; settings: ATCC 90819, 48 h; procedure, shortened: as §5
Candida albicans [31] = experiment: as §4, with “azole-susceptible” for “azole-resistant”, “MYA-2310” for “10231”; type: functional; settings: ATCC MYA-2310, 48 h; procedure, shortened: as §5
Candida albicans [32] = experiment: as §4, with “MYA-1237” for “ATCC 10231”; type: functional; settings: MYA-1237, 48 h; procedure, shortened: as §5
Candida albicans [33] = experiment: as §4, with “MYA-1003” for “ATCC 10231”; type: functional; settings: MYA-1003, 48 h; procedure, shortened: as §5
Candida albicans [34] = experiment: as §4, with “10231 assessed as fractional inhibition” for “10231”; type: functional; settings: ATCC 10231, 48 h; procedure, shortened: as §5
Candida albicans [35] = experiment: as §4, with “64124 assessed as fractional inhibition” for “10231”; type: functional; settings: ATCC 64124, 48 h; procedure, shortened: as §5
Candida albicans [36] = experiment: as §4, with “azole-susceptible” for “azole-resistant”, “MYA-2876 assessed as fractional inhibition” for “10231”; type: functional; settings: ATCC MYA-2876, 48 h; procedure, shortened: as §5
Candida albicans [37] = experiment: as §4, with “90819 assessed as fractional inhibition” for “10231”; type: functional; settings: ATCC 90819, 48 h; procedure, shortened: as §5
Candida albicans [38] = experiment: as §4, with “azole-susceptible” for “azole-resistant”, “MYA-2310 assessed as fractional inhibition” for “10231”; type: functional; settings: ATCC MYA-2310, 48 h; procedure, shortened: as §5
Candida albicans [39] = experiment: as §4, with “MYA-1237 assessed as fractional inhibition” for “ATCC 10231”; type: functional; settings: MYA-1237, 48 h; procedure, shortened: as §5
Candida albicans [40] = experiment: as §4, with “MYA-1003 assessed as fractional inhibition” for “ATCC 10231”; type: functional; settings: MYA-1003, 48 h; procedure, shortened: as §5

## NC[C@H]1O[C@H](O[C@H]2[C@H](O)[C@@H](O[C@H]3O[C@H](CO)[C@@H](O)[C@H](N)[C@H]3O)[C@H](N)C[C@@H]2N)[C@H](N)[C@@H](O)[C@@H]1O [BEKANAMYCIN]
Listeria monocytogenes [1]
  Ratio: 4
Candida albicans [2]
  Activity: 5%
[3]
  Activity: Non-toxic
A549
  Activity: Non-toxic
[4]
  Activity: Non-toxic
Klebsiella pneumoniae
  MIC: 4 µg/mL (≈ 8.27 µM)
Bacillus subtilis
  MIC: 4 µg/mL (≈ 8.27 µM)
Listeria monocytogenes [5]
  MIC: ≤ 0.25 µg/mL
Staphylococcus aureus [6]
  MIC: > 128 µg/mL
[7]
  MIC: ≤ 0.25 µg/mL
Staphylococcus aureus [8]
  MIC: ≤ 0.25 µg/mL
Staphylococcus aureus [9]
  MIC: > 128 µg/mL
Staphylococcus aureus [10]
  MIC: 128 µg/mL (≈ 265 µM)
Staphylococcus aureus [11]
  MIC: 32 µg/mL (≈ 66.2 µM)
Staphylococcus aureus [12]
  MIC: 32 µg/mL (≈ 66.2 µM)
[13]
  MIC: 0.5 µg/mL (≈ 1.03 µM)
Enterococcus
  MIC: > 128 µg/mL
Acinetobacter baumannii
  MIC: 4 µg/mL (≈ 8.27 µM)
Enterobacter cloacae
  MIC: 0.5 µg/mL (≈ 1.03 µM)
Escherichia coli
  MIC: 2 µg/mL (≈ 4.14 µM)
Pseudomonas aeruginosa
  MIC: 16 µg/mL (≈ 33.1 µM)
Salmonella enterica
  MIC: 2 µg/mL (≈ 4.14 µM)
[14]
  Activity: Active
[15]
  Activity: Active
Serratia marcescens
  Activity: Active
[16]
  Activity: inactive
[17]
  Activity: inactive
[18]
  Activity: inactive
[19]
  Activity: Active
Candida albicans [20]
  MIC: > 125 µg/mL
Candida albicans [21]
  MIC: > 125 µg/mL
Candida albicans [22]
  MIC: > 125 µg/mL
Candida albicans [23]
  MIC: > 125 µg/mL
Candida albicans [24]
  MIC: > 125 µg/mL
Candida albicans [25]
  MIC: > 125 µg/mL
Candida albicans [26]
  MIC: > 125 µg/mL
Aspergillus nidulans
  MIC: > 125 µg/mL

## CC[C@@H]([C@H](C)O)n1ncn(-c2ccc(N3CCN(c4ccc(OC[C@@H]5CO[C@@](Cn6cncn6)(c6ccc(F)cc6F)C5)cc4)CC3)cc2)c1=O [POSACONAZOLE]
Candida albicans [27]
  MIC: 0.06 µg/mL
Candida albicans [28]
  MIC: 0.78 µg/mL
Candida albicans [29]
  MIC: 0.78 µg/mL
Candida albicans [30]
  MIC: 0.78 µg/mL
Candida albicans [31]
  MIC: 0.39 µg/mL
Candida albicans [32]
  MIC: 0.78 µg/mL
Candida albicans [33]
  MIC: 0.78 µg/mL
Candida albicans [34]
  MIC: 0.06 µg/mL
Candida albicans [35]
  MIC: 1.56 µg/mL
Candida albicans [36]
  MIC: 1.56 µg/mL
Candida albicans [37]
  MIC: 0.78 µg/mL
Candida albicans [38]
  MIC: 1.56 µg/mL
Candida albicans [39]
  MIC: 0.78 µg/mL
Candida albicans [40]
  MIC: 1.56 µg/mL
Candida albicans [20]
  MIC50: 0.5 µg/mL (≈ 0.713 µM)
Candida albicans [21]
  MIC50: > 62.5 µg/mL
Candida albicans [22]
  MIC50: 7.8 µg/mL (≈ 11.1 µM)
Candida albicans [23]
  MIC50: 31.2 µg/mL (≈ 44.5 µM)
Candida albicans [25]
  MIC50: 15.6 µg/mL (≈ 22.3 µM)
Candida albicans [26]
  MIC50: 15.6 µg/mL (≈ 22.3 µM)
Aspergillus nidulans
  MIC: ≤ 1.95 µg/mL
